High-throughput results: PubChem BioAssay, Broad Institute
Vif imaging: HIV Vif self-association inhibitors, primary screen, imaging, HEK293T, single point; 0.35% of 340,000 active; inhibition, % at 7.49 µM; HEK293T cells, Vif self-association by quenched fluorescence, 24 h; AID 602346, 2012; in the data active means inhibition above about 50%, passing the limit was not always enough; inconclusive means no clear call, values can overlap the other calls; inactive means below about 31%
esBAF inh: Bmi1 luciferase reporter increase in mESCs, primary screen, esBAF inhibitor project, mouse ES cells, Bmi1 luciferase knock-in, single point. 24 h; 100% = twice the neutral-well signal. reporter increase, % at 12.5 µM. 2% of 350,000 active; in the data active means activation above about 40%; inconclusive means no clear call, values can overlap the other calls;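 further: 0% = median of the plate's neutral control wells and 100% = double that signal; a rise in the Bmi1 reporter signal indicates esBAF inhibition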
MITF TRPM1 HTS: activators of MITF-driven TRPM1 promoter reporter, primary screen, cell-based, SK-MEL-5, luciferase, single point; 0.75% of 300,000 active; activation, % at 12.5 µM; AID 588334, 2011; SK-MEL-5 TRPM1-promoter luciferase, 24 h; % of positive control, neutral wells = 0;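 active means mean activation of at least 80% with every replicate also reaching 80%; inconclusive means mean reaches 80% but some replicate falls short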;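 further: 0% = neutral control wells and 100% = parthenolide positive control wells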
Wnt bcat act: Wnt/beta-catenin pathway activators, primary screen, cell-based, plate reader, single point | Wnt/beta-catenin reporter cell assay, activator | activation, % at 9.35 µM | 1.2% of 300,000 active | AID 743398, 2014; in the data active means activation above about 30%, passing the limit was not always enough; inconclusive means no clear call, values can overlap the other calls;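 further: 0% = neutral control wells and 100% = positive control wells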
XiGFP reactiv: activators of inactive X chromosome reactivation, primary screen, imaging, XiGFP fibroblasts, GFP high-content imaging, set 2; XiGFP mouse fibroblasts, % GFP-positive cells imaging, 3 d; cells co-treated with 5-aza-dC sensitizer; scaled so ellipticine positive control = 100%; activation, % at 7.58 µM; 0.055% of 360,000 active; AID 743238, 2013;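 active means mean normalized replicate activation at least 10% and every replicate at or above 10%; inconclusive means only one of the two criteria met; inactive means mean below 10% and not all replicates reach 10%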;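 further: 0% = median of on-plate neutral control wells and 100% = ellipticine 6 µM median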
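assay system = SV40-immortalized XiGFP fibroblast cells, line 68-5-11 | buffer or medium = DMEM plus 5-aza-dC sensitizer | doses = single-point pinned compound dosing | times = 3-day compound exposure, then 15 min fixation at room temperature | benchmarks = positive control ellipticine, 6 µM final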
The depositor's hits bear a star; ? = inconclusive; nt = no result shown. Compounds with a hit are over-represented: about 2.6% of the library has one in this group of screens.

SMILES | Vif imaging | esBAF inh | MITF TRPM1 HTS | Wnt bcat act | XiGFP reactiv
CCn1nc(C(=O)N2CCN(Cc3nc4ccccc4s3)CC2)c2ccccc2c1=O | 1 | 53* | 35 | -2 | 0
Cc1c(Cc2ccccc2)c(=O)oc2c(C)c(OCC(=O)Nc3ccc(C#N)cc3)ccc12 | 10 | nt | -6 | -4 | 0
O/N=C/c1cn(-c2ccccc2)nc1-c1cccnc1 | -2 | nt | 8 | 0 | 0
CSc1nnc(-c2ccccc2Cl)o1 | -5 | 21 | 33 | nt | nt
COCCNC(=O)[C@@H]1[C@@H](CO)[C@@H]2Cn3c(ccc(-c4cccc(F)c4)c3=O)[C@H]1N2C(=O)NC(C)C | nt | 2 | nt | nt | 0
CCOC(=O)c1ccc(NC(=O)N2CCCCC2)cc1 | nt | 38 | 101* | nt | nt
O=[N+]([O-])c1ccccc1N/N=C/c1ccccc1 | -5 | 44* | nt | 14 | 0
COc1ccc([C@H]2CC(=O)C=C(c3cccc(C#N)c3)C2)cc1 | -4 | 45* | 22 | -6 | 0
O=c1oc(CCCO)cc2ccc(C#Cc3ccsc3)cc12 | -5 | 67* | 121* | 46* | 0
Nc1nc(SCc2ccc(Cl)cc2)ns1 | nt | 32 | 38 | nt | nt
Cc1ccc(Nc2cccc(C(F)(F)F)c2)nn1 | -8 | nt | 9 | -1 | 0
CN(C(=O)COc1cc(C(F)(F)F)nn1C)c1ccccc1 | -6 | nt | -4 | -2 | 0
NC(=O)C1=C(N=C2CCCCC2)CCCC1 | 65* | -8 | 0 | -4 | 0
C[C@@H]1CCCCO[C@@H](CN(C)C(=O)NC2CCCCC2)[C@H](C)CN([C@H](C)CO)C(=O)c2cc(NC(=O)Nc3ccc4c(c3)OCO4)ccc2O1 | nt | 25 | nt | nt | 0
COc1cc(OC)cc(C(=O)Nc2nnc(NC(=S)Nc3ccccc3)s2)c1 | -9 | nt | -2 | nt | nt
Cc1nn(-c2ccccc2)nc1C(=O)NNC(=O)c1cccc2ccccc12 | 8 | -3 | -13 | -1 | 0
CCCC(=O)Nc1ccc2nn(-c3ccc(OC)cc3)nc2c1 | -1 | 50* | 76 | -1 | 0
N=C1/C(=C/c2ccc(OCc3ccccc3)cc2)C(=O)N=C2SC(CC(=O)N3CCOCC3)=NN12 | -9 | 42* | 35 | 3 | 0
COc1ccc(NC(=O)c2cc3ccccc3o2)cc1 | 0 | 58* | 55 | 4 | nt
O=C(Nc1ccccc1)c1nnn(Cc2ccccc2)c1NC(=O)C(F)(F)F | -4 | 56* | nt | 21 | nt
CC=Cc1ccc2n(c1=O)C[C@@H]1[C@@H](CO)[C@H](C(=O)N[C@@H](C)c3ccccc3)[C@H]2N1CC1CC1 (mixture of isomers) | nt | 3 | nt | nt | 0
COc1cccc(OCc2cc(C(=O)N(Cc3nccn3C)C(C)C)no2)c1 | -4 | 3 | 7 | -1 | 0
COc1ccc(C(=O)C(=NNc2ccccc2)c2ccc(OC)cc2)cc1 | 22 | -37 | -33 | -2 | 0
COc1ccc(S(=O)(=O)Nc2ccc3c(c2)C(=O)N([C@@H](C)CO)C[C@@H](C)[C@@H](CN(C)C)O3)cc1 | nt | nt | nt | nt | 0
Oc1ccc(/C=N/Nc2nc(-c3cccnc3)nc3ccccc23)c(O)c1 | nt | 58* | 16 | 1 | 0
SMILES | Vif imaging | esBAF inh | MITF TRPM1 HTS | Wnt bcat act | XiGFP reactiv
COc1cccc(NC(=O)C(=S)NC2CCCCC2)c1 | 3 | -4 | 84* | 11 | 0
Cc1ccc(-c2csc(NC(=O)c3cccc(C)c3)c2C(=O)O)cc1 | -9 | nt | nt | 40* | 0
C/C(=N\NC(=O)c1cc(C)[nH]n1)c1ccc(-c2ccccc2)cc1 | 4 | 14 | 23 | 4 | 0
CC(C)(C)c1ccc(C(=O)Nc2ccc(F)cc2)s1 | 4 | nt | 91* | 5 | 0
CN(C)c1ccc(/C=N/Nc2nc3ccccc3o2)cc1 | 0 | -66 | -9 | 27 | 0
O=C(c1cc(-c2ccc(O)cc2)on1)N1CCCCCC1 | 3 | 11 | 84* | 40* | 0
COc1ccc(C=C(C#N)c2ccc(OC)cc2)cc1 | -1 | 55* | 43 | 13 | 0
O=C(OC1CCCCC1)c1ccc(NC(=O)c2ccco2)cc1 | -12 | 60* | 55 | -3 | nt
C[C@H](CO)N1C[C@H](C)[C@H](CN(C)S(=O)(=O)Cc2ccccc2)OCc2ccccc2-c2c(n(C)c3ccccc23)C1=O | nt | -1 | nt | nt | -1
CCc1onc(C)c1C(=O)Nc1ccc2c(c1)OCO2 | 13 | 7 | -6 | 0 | 0
CCN(CC)c1ccc(CNc2ccc3c(c2)ncn3CC)cc1 | nt | nt | nt | 0 | 0
